This note sets out measurements from ChEMBL document CHEMBL4219220, “Novel compounds that target lipoprotein lipase and mediate growth arrest in acute lymphoblastic leukemia” (Bioorg Med Chem Lett, 2018).

Data set [1] deals with SUP-B15. Briefly: Antiproliferative activity in human SUP-B15 cells assessed as inhibition of cell proliferation at 50 uM incubated for 72 hrs by CCK8 assay. Format: functional, cell-based. Summed up: (§1)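 REH (Ph-negative, peripheral blood derived) and SupB15 (Ph-positive, bone marrow derived) B-ALL cells seeded at 50,000 cells/well in 96-well plates. Single test concentration of 50 μM (final) for 72 h, with untreated cells as controls. Proliferation read by CCK-8 (reagent 2 h at 37° C, absorbance 450 nm). Mean ± SEM, N = 3.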

The test system of data set [2] is REH. Briefly: Antiproliferative activity in human REH cells assessed as inhibition of cell proliferation at 50 uM incubated for 72 hrs by CCK8 assay. Format: functional. Summed up: as §1
Data set [3] relates to REH. Briefly: Induction of cell death in human REH cells co-cultured with bone marrow stromal cells assessed as increase in cell death of suspended floater cells at 20 to 40 uM. Format: functional, cell-based. Summed up: (§2)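 REH leukemic cells in co-culture with bone marrow stromal cells. Two fractions were scored: suspended floaters (FL), and phase dim (PD) cells lying beneath the stromal layer. Read-outs were live cell population and cell death.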

Data set [4] concerns REH. The data set is described as follows: Induction of cell death in human REH cells co-cultured with bone marrow stromal cells assessed as increase in cell death of phase dim cells buried underneath bone marrow stromal layer at 20 to 40 uM. Format: functional, cell-based. Summed up:
as §2

Data set [5] concerns REH. The data set is described as follows: Antiproliferative activity in human REH cells assessed as inhibition of cell proliferation incubated for 72 hrs by CCK8 assay. The data set is classed as functional, cell-based. Summed up: (§3)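 Dose-response in REH and SupB15 cells. Proliferation read by CCK-8 after 72 h of compound exposure (reagent 2 h at 37° C, absorbance 450 nm). IC50 taken from the dose-response curve.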
(Tetrazolium assays rely on reduction of a dye to a coloured formazan, in cell work by metabolically active cells.)

Data set [6] concerns REH. Briefly: Induction of cell death in human REH cells co-cultured with bone marrow stromal cells assessed as reduction in live cell population of suspended floater cells at 20 to 40 uM. Format: functional, cell-based. Summed up: as §2
The test system of data set [7] is REH. The data set is described as follows: Induction of cell death in human REH cells co-cultured with bone marrow stromal cells assessed as reduction in live cell population of phase dim cells buried underneath bone marrow stromal layer at 20 to 40 uM. Format: functional, cell-based. Summed up: as §2
The subject of data set [8] is SUP-B15. The data set is described as follows: Antiproliferative activity in human SUP-B15 cells assessed as inhibition of cell proliferation incubated for 72 hrs by CCK8 assay. The conditions noted are these: SUP-B15, 72 h. Format: functional, cell-based. Summed up: as §3
Another data set addresses Albumin (Homo sapiens, UniProt P02768). The data set is described as follows: Binding affinity to serum albumin (unknown origin) at 1 to 100 uM. The data set is classed as ADME. To be noted: read-out: PB.

Active and inactive are the calls of the source. The calls are words filed in the database; no cut-off is given here.

Chain of Albumin (P02768 whole entry): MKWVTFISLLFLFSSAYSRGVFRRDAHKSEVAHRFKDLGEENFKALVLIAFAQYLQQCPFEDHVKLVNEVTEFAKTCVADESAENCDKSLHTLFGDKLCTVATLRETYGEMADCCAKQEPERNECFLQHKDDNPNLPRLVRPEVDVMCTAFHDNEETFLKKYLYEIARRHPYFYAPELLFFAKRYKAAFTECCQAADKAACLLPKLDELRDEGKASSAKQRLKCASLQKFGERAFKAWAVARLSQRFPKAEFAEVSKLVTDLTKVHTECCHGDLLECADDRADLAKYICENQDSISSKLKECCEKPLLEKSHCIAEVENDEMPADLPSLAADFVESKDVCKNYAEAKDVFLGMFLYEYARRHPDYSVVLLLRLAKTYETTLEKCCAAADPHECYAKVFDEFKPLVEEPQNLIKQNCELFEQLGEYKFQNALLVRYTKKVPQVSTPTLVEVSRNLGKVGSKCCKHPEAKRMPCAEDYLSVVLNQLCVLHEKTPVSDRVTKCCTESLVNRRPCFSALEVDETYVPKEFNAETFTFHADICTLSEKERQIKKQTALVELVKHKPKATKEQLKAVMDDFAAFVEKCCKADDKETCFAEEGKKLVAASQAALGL

Regarding `CC1(C)C(C(=O)N2CCC3(CCCO3)CC2)C1c1ccc(F)cc1` (configuration not stated), the inhibition (usually the relative decrease from the control value, in per cent) in the data set on SUP-B15 [1] is “inactive”. In addition, the inhibition entry in the data set with REH [2] was “Active”.
`CC1(C)C(C(=O)NCCNc2cccnc2)C1c1ccc(F)cc1` (configuration not stated): the inhibition entry with SUP-B15 [1] is “inactive”. Also, the inhibition entry in the data set with REH [2] was “Active”.
Taken in the same sequence, the figures for `Cc1nccn1-c1ccccc1CNC(=O)C1C(c2ccc(F)cc2)C1(C)C` (configuration not stated) were “inactive” and “Active”.
Taken in the same sequence, the figures for `CC1(C)C(C(=O)NCCCN2CCOCC2)C1c1ccc(F)cc1` (configuration not stated) were “inactive” and “Active”.
In the case of `Cc1cnc(CNC(=O)C2C(c3ccc(F)cc3)C2(C)C)cn1` (configuration not stated), the inhibition result in the data set on SUP-B15 [1] was “inactive”. In addition, the inhibition result with REH [2] is “Active”.
Taken in the same sequence, the figures for `CC1C=NN=C1C(C)NC(=O)C1C(c2ccc(F)cc2)C1(C)C` (configuration not stated) were “inactive” and “Active”.
As for `CC1(C)C(C(=O)N2CC(c3cccnc3)C2)C1c1ccc(F)cc1` (configuration not stated), the inhibition result in the data set with SUP-B15 [1] is “inactive”. Further, the inhibition result with REH [2] was “Active”.
Taken in the same sequence, the figures for `COCc1cc(CNC(=O)C2C(c3ccc(F)cc3)C2(C)C)n[nH]1` (configuration not stated) were “inactive” and “Active”.
Taken in the same sequence, the figures for `CC1(C)C(C(=O)NCc2noc(-c3ccco3)n2)C1c1ccc(F)cc1` (configuration not stated) were “inactive” and “Active”.
On to `CN1CC2(CCC1=O)CCN(C(=O)C1C(c3ccc(F)cc3)C1(C)C)CC2` (configuration not stated), for which, in the data set with SUP-B15 [1], the inhibition entry was “inactive”. The inhibition entry in the data set with REH [2] was “Active”.
As to `CC1(C)C(C(=O)NCCCc2cnc(N)s2)C1c1ccc(F)cc1` (configuration not stated), the inhibition result in the data set with SUP-B15 [1] is “inactive”. Also, the inhibition entry with REH [2] is “Active”.
For the compound `Cc1cccnc1CN1CCN(C(=O)C2C(c3ccc(F)cc3)C2(C)C)CC1` (configuration not stated), the inhibition result in the data set on SUP-B15 [1] is “inactive”. Also, the inhibition result with REH [2] is “Active”.
Taken in the same sequence, the figures for `CC1(C)C(C(=O)NCC2CCC(C(=O)O)CC2)C1c1ccc(F)cc1` (configuration not stated) were “inactive” and “Active”.
Taken in the same sequence, the figures for `Cc1cc(CNC(=O)C2C(c3ccc(F)cc3)C2(C)C)ccn1` (configuration not stated) were “inactive” and “Active”.
Taken in the same sequence, the figures for `CSCc1nc(CNC(=O)C2C(c3ccc(F)cc3)C2(C)C)no1` (configuration not stated) were “inactive” and “Active”.
As to `CCc1c(C)nn(CCNC(=O)C2C(c3ccc(F)cc3)C2(C)C)c1C` (configuration not stated), the result in the data set on REH [3], in the data set on REH [4], in the data set on REH [6] and in the data set with REH [7] was Active. The figures for the IC50 in the data set with REH [5] and in the data set with SUP-B15 [8] were 16.5 µM and 44.7 µM, respectively. Besides, the inhibition result in the data set with SUP-B15 [1] was “Active”. The fraction unbound at up to 100 µM at Albumin is over 0.95. For the same compound, in the data set with REH [2], the inhibition at 50 µM is over 50%.
Turning to `CSc1ncc(CNC(=O)C2C(c3ccc(F)cc3)C2(C)C)n1C` (configuration not stated), in the data set with SUP-B15 [1], the inhibition result is “inactive”. In addition, the inhibition result in the data set on REH [2] is “Active”.
In the case of `Cc1nc[nH]c1CCCCNC(=O)C1C(c2ccc(F)cc2)C1(C)C` (configuration not stated), the inhibition result with SUP-B15 [1] was “inactive”. Also, in the data set on REH [2], the inhibition entry is “Active”.
Take `Cc1cccc(=O)n1CCCNC(=O)C1C(c2ccc(F)cc2)C1(C)C` (configuration not stated): the inhibition result in the data set on SUP-B15 [1] is “inactive”. The inhibition entry in the data set with REH [2] was “Active”.
Taken in the same sequence, the figures for `CC1(C)C(C(=O)N2CCN(c3cnccn3)CC2)C1c1ccc(F)cc1` (configuration not stated) were “inactive” and “Active”.
